Measured values taken from ChEMBL document CHEMBL1129540, “Synthesis and cytotoxicity of 1,2-disubstituted naphth[2,3-d]imidazole-4,9-diones and related compounds” (1996).

Tests used:
Assay type in all cases: functional
UACC-62 = test: In vitro inhibitory activity against melanoma UACC-62 cancer cell line; conditions: Homo sapiens
How it was run: (§1)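 Tested in the National Cancer Institute's in vitro disease-oriented tumor cell line screen. Dose-response curves were recorded for each cell line, and values are reported as log GI50, the compound concentration that inhibits cell growth by 50%.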

RXF 393 = test: In vitro inhibitory activity against renal RXF-393 cancer cell line; conditions: Homo sapiens; how it was run: as §1
ACHN = test: In vitro inhibitory activity against renal ACHN cancer cell line; conditions: Homo sapiens; how it was run: as §1
HOP-92 = test: In vitro inhibitory activity against non small lung HOP-92 cancer cell line; conditions: Homo sapiens; how it was run: as §1
[1] = In vitro inhibitory activity against small cell lung DMS 114 cancer cell line; conditions: Homo sapiens, Cancer cell lines; how it was run: as §1
HL-60 = test: In vitro inhibitory activity against leukemia HL-60(TB) cancer cell line; conditions: Homo sapiens
How it was run: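 Tested in the NCI in vitro disease-oriented human tumour cell line screen. Growth inhibition was read from dose-response curves and reported as log GI50, the compound concentration that inhibits cell growth by 50%.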

IGROV-1 = test: In vitro inhibitory activity against ovarain IGROV1 cancer cell line; conditions: Homo sapiens; how it was run: as §1
Malme-3M = test: In vitro inhibitory activity against melanoma MALME-3M cancer cell line; conditions: Homo sapiens; how it was run: as §1
K562 = test: In vitro inhibitory activity against leukemia K-562 cancer cell line; conditions: Homo sapiens; how it was run: as §1
OVCAR-3 = test: In vitro inhibitory activity against ovarain OVCAR-3 cancer cell line; conditions: Homo sapiens; how it was run: as §1
HCT-116 = test: In vitro inhibitory activity against colon HCT116 cancer cell line; conditions: Homo sapiens; how it was run: as §1
SF-539 = test: In vitro inhibitory activity against CNS SF-539 cancer cell line; conditions: Homo sapiens; how it was run: as §1
NCI-H522 = test: In vitro inhibitory activity against non small lung […]H522 cancer cell line; conditions: Homo sapiens; how it was run: as §1
U-251 = test: In vitro inhibitory activity against CNS U-251 cancer cell line; conditions: Homo sapiens; how it was run: as §1
COLO 205 = test: In vitro inhibitory activity against colon COLO-205 cancer cell line; conditions: Homo sapiens; how it was run: as §1
[2] = In vitro inhibitory activity against small cell lung DMS 273 cancer cell line; conditions: Homo sapiens, Cancer cell lines; how it was run: as §1
MCF7 = test: In vitro inhibitory activity against breast MCF-7 cancer cell line; conditions: Homo sapiens; how it was run: as §1
DU-145 = test: In vitro inhibitory activity against prostate DU-145 cancer cell line; conditions: Homo sapiens; how it was run: as §1
PC-3 = test: In vitro inhibitory activity against prostate PC-3 cancer cell line; conditions: Homo sapiens; how it was run: as §1
MDA-N = test: In vitro inhibitory activity against breast MDA-N cancer cell line; conditions: Homo sapiens; how it was run: as §1

Row | SMILES | GI50 (UACC-62) | GI50 (RXF 393) | GI50 (ACHN) | GI50 (HOP-92) | GI50 [1] | GI50 (HL-60) | GI50 (IGROV-1) | GI50 (Malme-3M) | GI50 (K562) | GI50 (OVCAR-3) | GI50 (HCT-116) | GI50 (SF-539) | GI50 (NCI-H522) | GI50 (U-251) | GI50 (COLO 205) | GI50 [2] | GI50 (MCF7) | GI50 (DU-145) | GI50 (PC-3) | GI50 (MDA-N)
1 | O=C(Cc1ccccc1F)NC1=C(Cl)C(=O)c2ccccc2C1=O | 0.331 µM | 0.166 µM | 0.479 µM | 1.1 µM | 0.174 µM | 0.282 µM | 0.676 µM | 1.7 µM | 0.295 µM | 0.933 µM | 0.427 µM | 0.24 µM | 0.214 µM | 0.331 µM | 1.91 µM | 1.29 µM |  |  |  | 
2 | CC/N=C1/C(=O)c2ccccc2C(O)=C1NC(=O)c1cc(OC)cc(OC)c1 | 0.355 µM | 0.324 µM | 0.977 µM | 1.12 µM |  | 0.407 µM | 1.55 µM | 0.776 µM | 0.49 µM | 0.525 µM | 0.417 µM | 1.91 µM | 0.372 µM | 0.525 µM | 3.47 µM |  | 0.372 µM | 2.69 µM | 0.38 µM | 0.12 µM
3 | CCn1c(C)nc2c1C(=O)c1ccccc1C2=O | 4.9 µM | 27.5 µM |  | 1.62 µM | 0.275 µM | 16.6 µM | 2.04 µM | 2.51 µM | 1.66 µM | 0.0501 µM | 1.23 µM | 2.69 µM | 0.24 µM | 1.91 µM | 0.355 µM | 1.66 µM | 0.676 µM |  |  | 
